In ChEMBL document CHEMBL4837188, “Identification of Novel Tricyclic Benzo[1,3]oxazinyloxazolidinones as Potent Antibacterial Agents with Excellent Pharmacokinetic Profiles against Drug-Resistant Pathogens” (J Med Chem, 2021):
Values after ≈ are worked out from the molar mass of the structure shown.

Tests used:
Assay type in all cases: functional
[1] = system: Mycobacterium tuberculosis; assay: Antitubercular activity against INH, SM, RFP, EMB, PAS, Prothionamide 1321, Capreomycin-resistant Mycobacterium tuberculosis 14862 assessed as bacterial growth inhibition incubated for 7 days by MABA; details: Mycobacterium tuberculosis, 14862, 168 h; time 7 day
Summary of the method: (§1)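 Microplate alamar blue assay. H37Rv or clinical isolates were grown to late log phase in 7H9 broth with glycerol, Tween 80 and ADC, then 2 × 10⁵ CFU added to two-fold dilutions. Final range 32–0.5 μg/mL, lowered to 2–0.016 μg/mL for active compounds. 37 °C, 7 days, then alamar blue 16 h. Fluorescence 530/590 nm. MIC is the lowest concentration giving ≥90% reduction; INH and RFP were controls.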

[2] = system: Mycobacterium tuberculosis; assay: Antitubercular activity against INH, SM, RFP, EMB, RBT, PAS, OLFX-resistant Mycobacterium tuberculosis 13946 assessed as bacterial growth inhibition incubated for 7 days by MABA; details: Mycobacterium tuberculosis, 13946, 168 h; time 7 day; summary of the method: as §1
[3] = system: Mycobacterium tuberculosis; assay: Antitubercular activity against linezolid resistant Mycobacterium tuberculosis assessed as inhibition of bacterial growth incubated for 7 days by MABA; details: 168 h, time 7 day

Compound | MIC [1] [µg/mL] | MIC [2] [µg/mL] | MIC [3] [µg/mL]
CC(=O)NC[C@@H]1OC(=O)N2Cc3cc(-c4ccc(-c5nnn(C)n5)nc4)c(F)cc3O[C@@H]12 | 0.85 (≈ 1.93 µM) | 0.39 (≈ 0.888 µM) | 2.32 (≈ 5.28 µM)
CC(=O)NC[C@@H]1OC(=O)N2Cc3cc(-c4ccc(C#N)nc4)c(F)cc3O[C@@H]12 | 0.82 (≈ 2.14 µM) | 0.48 (≈ 1.26 µM) | 3.63 (≈ 9.49 µM)
NNC(=O)c1ccncc1 [ISONIAZID] | > 10 | 2.38 (≈ 17.4 µM) | –
CC(=O)NC[C@H]1CN(c2ccc(N3CCOCC3)c(F)c2)C(=O)O1 [LINEZOLID] | – | – | 14.5 (≈ 43.1 µM)
CO[C@H]1/C=C/O[C@@]2(C)Oc3c(C)c(O)c4c(O)c(c(/C=N/N5CCN(C)CC5)c(O)c4c3C2=O)NC(=O)/C(C)=C\C=C\[C@H](C)[C@H](O)[C@@H](C)[C@@H](O)[C@@H](C)[C@H](OC(C)=O)[C@@H]1C [RIFAMPIN] | > 10 | > 10 | –
